Measured values: ChEMBL document CHEMBL1133005, “Improving the oral bioavailability of the iron chelator HBED by breaking the symmetry of the intramolecular H-bond network” (J Med Chem, 2000)

How the values were obtained:
Format in all cases: physicochemical
[1] = Evaluated for ionization constant (pKa3) by titrations performed in the absence of a cosolvent and at a dielectric constant of 78; details: no cosolvent; read-out: pKa3
[2] = Partition coefficient (logP) (cyclohexane)
Outline: (§1)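 Free-ligand partition coefficients are measured by the pH-metric technique. This uses two linked titrations: a normal aqueous titration, then a two-phase titration in the presence of the partition solvent.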

[3] = Evaluated for ionization constant (pKa3) by titrations performed using the method of Yasuda and Shedlovsky; details: read-out: pKa3
Outline: (§2)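 Aqueous constants were extrapolated by the Yasuda–Shedlovsky method from pH-metric titrations run at several MeOH or EtOH cosolvent levels. Electrode calibrated with pH 7.00 phosphate buffer and standardized after a blank titration. Values are expressed on the pcH (-log[H+]) concentration scale.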

[4] = Evaluated for ionization constant-1 (pKa1) by titrations performed in absence of a cosolvent at a dielectric constant of 78; details: no cosolvent, dielectric constant 78; read-out: pKa1
Outline: (§3)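 Potentiometric pH titration. The electrode is calibrated with pH 7.00 phosphate buffer. A blank titration before each set standardizes the electrode by a nonlinear semiempirical equation, and readings are converted to the concentration scale pcH = −log[H+]. Runs use varying amounts of MeOH or EtOH cosolvent, and aqueous pKa values are extrapolated by the Yasuda–Shedlovsky method. Low pKa values (pH < 2) are determined by spectrophotometric titration.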

[5] = Evaluated for ionization constant (pKa2) by titrations performed in the absence of cosolvent and at a dielectric constant of 78; details: no cosolvent, dielectric constant 78; read-out: pKa2
[6] = Evaluated for ionization constant (pKa5) by titrations performed in the presence of MeOH at a dielectric constant of 62; details: MeOH cosolvent; read-out: pKa5; outline: as §3
[7] = Evaluated for ionization constant (pKa6) by titrations performed in the presence of MeOH at a dielectric constant of 56; details: MeOH cosolvent, dielectric constant 56; read-out: pKa6; outline: as §3
[8] = Evaluated for ionization constant (pKa3) by titrations performed in the presence of MeOH at a dielectric constant of 62; details: MeOH cosolvent; read-out: pKa3
Outline: (§4)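 pH-metric titration in mixed water/cosolvent media (MeOH or EtOH, depending on the ligand) at several cosolvent proportions, each proportion setting the dielectric constant. Electrode calibrated with pH 7.00 phosphate buffer and standardized after a blank titration by a nonlinear semiempirical fit. Readings were converted to pcH to give concentration-scale constants.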

[9] = Evaluated for ionization constant (pKa3) by titrations performed in the presence of MeOH at a dielectric constant of 49; details: MeOH cosolvent; read-out: pKa3; outline: as §4
[10] = Evaluated for ionization constant (pKa4) by titrations performed using the method of Yasuda and Shedlovsky; details: read-out: pKa4; outline: as §3
[11] = Evaluated for ionization constant (pKa4) by titrations performed in the presence of MeOH at a dielectric constant of 49; details: MeOH cosolvent; read-out: pKa4; outline: as §4
[12] = Evaluated for ionization constant (pKa4) by titrations performed in the presence of MeOH at a dielectric constant of 56; details: MeOH cosolvent, dielectric constant 56; read-out: pKa4; outline: as §4
[13] = Partition coefficient (logP); details: octanol/water; outline: as §1
[14] = Evaluated for ionization constant (pKa6) by titrations performed in the presence of MeOH at a dielectric constant of 49; details: MeOH cosolvent, dielectric constant 49; read-out: pKa6; outline: as §3
[15] = Evaluated for ionization constant (pKa6) by titrations performed using the method of Yasuda and Shedlovsky; details: read-out: pKa6; outline: as §3
[16] = Evaluated for ionization constant (pKa6) by titrations performed in the presence of MeOH at a dielectric constant of 62; details: MeOH cosolvent, dielectric constant 62; read-out: pKa6; outline: as §3
[17] = Evaluated for ionization constant (pKa5) by titrations performed in the presence of MeOH at a dielectric constant of 56; details: MeOH cosolvent; read-out: pKa5; outline: as §3
[18] = Evaluated for ionization constant (pKa5) by titrations performed using the method of Yasuda and Shedlovsky; details: read-out: pKa5; outline: as §3
[19] = Evaluated for ionization constant (pKa2) by titrations performed in the presence of MeOH at a dielectric constant of 56; details: MeOH cosolvent, dielectric constant 56; read-out: pKa2; outline: as §4
[20] = Evaluated for ionization constant (pKa3) by titrations performed in the presence of MeOH at a dielectric constant of 56; details: MeOH cosolvent; read-out: pKa3; outline: as §4
[21] = Evaluated for ionization constant (pKa5) by titrations performed in the presence of MeOH at a dielectric constant of 49; details: MeOH cosolvent; read-out: pKa5; outline: as §3
[22] = Evaluated for ionization constant (pKa4) by titrations performed in the presence of MeOH at a dielectric constant of 62; details: MeOH cosolvent; read-out: pKa4; outline: as §4
[23] = Evaluated for ionization constant (pKa4) by titrations performed in the absence of a cosolvent and at a dielectric constant of 78; details: no cosolvent; read-out: pKa4
[24] = Partition coefficient (logP) (chloroform); outline: as §1
[25] = Evaluated for ionization constant (pKa2) by titrations performed in presence of MeOH solvent at a dielectric constant of 49; details: MeOH cosolvent, dielectric constant 49; read-out: pKa2; outline: as §4
[26] = Evaluated for ionization constant (pKa4) by titrations performed in presence of MeOH solvent at a dielectric constant of 62; details: MeOH cosolvent; read-out: pKa4; outline: as §4
[27] = Evaluated for ionization constant (pKa3) by titrations performed in presence of MeOH solvent at a dielectric constant of 49; details: MeOH cosolvent; read-out: pKa3; outline: as §4
[28] = Evaluated for ionization constant (pKa5) by titrations performed in presence of MeOH solvent at a dielectric constant of 62; details: MeOH cosolvent; read-out: pKa5; outline: as §3
[29] = Evaluated for ionization constant (pKa3) by titrations performed in absence of cosolvent and at a dielectric constant of 78; details: no cosolvent; read-out: pKa3
[30] = Evaluated for ionization constant (pKa1) by titrations performed in absence of a cosolvent at a dielectric constant of 78; details: no cosolvent, dielectric constant 78; read-out: pKa1
[31] = Evaluated for ionization constant (pKa2) by titrations performed in absence of cosolvent and at a dielectric constant of 78; details: no cosolvent, dielectric constant 78; read-out: pKa2
[32] = Evaluated for ionization constant (pKa5) by titrations performed in presence of MeOH solvent at a dielectric constant of 49; details: MeOH cosolvent; read-out: pKa5; outline: as §3
[33] = Evaluated for ionization constant (pKa4) by titrations performed in presence of MeOH solvent at a dielectric constant of 56; details: MeOH cosolvent; read-out: pKa4; outline: as §4
[34] = Evaluated for ionization constant (pKa4) by titrations performed in presence of MeOH solvent at a dielectric constant of 78; details: MeOH cosolvent; read-out: pKa4
[35] = Evaluated for ionization constant (pKa4) by titrations performed in presence of MeOH solvent at a dielectric constant of 49; details: MeOH cosolvent; read-out: pKa4; outline: as §4
[36] = Evaluated for ionization constant (pKa2) by titrations performed in presence of MeOH solvent at a dielectric constant of 56; details: MeOH cosolvent, dielectric constant 56; read-out: pKa2; outline: as §4
[37] = Evaluated for ionization constant (pKa5) by titrations performed in presence of MeOH solvent at a dielectric constant of 56; details: MeOH cosolvent; read-out: pKa5; outline: as §3
[38] = Evaluated for ionization constant (pKa2) by titrations performed in presence of MeOH solvent at a dielectric constant of 62; details: MeOH cosolvent, dielectric constant 62; read-out: pKa2; outline: as §4
[39] = Evaluated for ionization constant (pKa3) by titrations performed in presence of MeOH solvent at a dielectric constant of 56; details: MeOH cosolvent; read-out: pKa3; outline: as §4
[40] = Evaluated for ionization constant (pKa3) by titrations performed in presence of MeOH solvent at a dielectric constant of 62; details: MeOH cosolvent; read-out: pKa3; outline: as §4
[41] = Evaluated for ionization constant (pKa2) by titrations performed using method of Yasuda and Shedlovsky; details: read-out: pKa2; outline: as §2
[42] = Evaluated for ionization constant (pKa2) by titrations performed in the presence of EtOH at a dielectric constant of 63; details: EtOH cosolvent, dielectric constant 63; read-out: pKa2; outline: as §4
[43] = Evaluated for ionization constant (pKa3) by titrations performed in the presence of EtOH at a dielectric constant of 63; details: EtOH cosolvent; read-out: pKa3; outline: as §4
[44] = Evaluated for ionization constant (pKa4) by titrations performed in the presence of EtOH at a dielectric constant of 63; details: EtOH cosolvent; read-out: pKa4; outline: as §4
[45] = Evaluated for ionization constant (pKa1) by titrations performed in absence of cosolvent and at a dielectric constant of 78; details: no cosolvent, dielectric constant 78; read-out: pKa1
[46] = Evaluated for ionization constant (pKa4) by titrations performed in absence of cosolvent and at a dielectric constant of 78; details: no cosolvent; read-out: pKa4
[47] = Evaluated for ionization constant (pKa5) by titrations performed in absence of cosolvent and at a dielectric constant of 78; details: no cosolvent; read-out: pKa5; outline: as §3

Compound: O=C(O)CN(CCN(CC(=O)O)Cc1ccccc1O)Cc1ccccc1O
- pKa [1]: 8.34
- logP [2]: < -2
- pKa [3]: 8.36
- pKa [4]: 12.9
- pKa [5]: 11.1
- pKa [6]: 2.25
- pKa [7]: 1.11
- pKa [8]: 8.36
- pKa [9]: 8.37
- pKa [10]: 4.58
- pKa [11]: 4.71
- pKa [12]: 4.57
- logP [13]: 0.16
- pKa [14]: 1.18
- pKa [15]: 0.92
- pKa [16]: 1.05
- pKa [17]: 2.34
- pKa [18]: 1.62
- pKa [19]: 12.5
- pKa [20]: 8.36
- pKa [21]: 2.72
- pKa [22]: 4.58
- pKa [23]: 4.61
- logP [24]: < -2

Compound: COC(=O)CN(CCN(CC(=O)[O-])Cc1ccccc1O)Cc1ccccc1O.[Na+]
- pKa [25]: 12.2
- pKa [26]: 2.68
- pKa [27]: 7.41
- pKa [28]: 1.15
- logP [2]: < -2
- pKa [29]: 7.67
- pKa [30]: 12.1
- pKa [3]: 7.68
- pKa [31]: 10.9
- pKa [32]: 0.9
- pKa [33]: 2.77
- pKa [34]: 2.61
- pKa [35]: 2.94
- pKa [10]: 2.49
- pKa [36]: 12.1
- pKa [37]: 0.97
- logP [13]: 0.5
- pKa [18]: 1.3
- pKa [38]: 11.8
- pKa [39]: 7.48
- logP [24]: -0.29
- pKa [40]: 7.56
- pKa [41]: 11.5

Compound: CCOC(=O)CN(CCN(CC(=O)[O-])Cc1ccccc1O)Cc1ccccc1O.[Na+]
- logP [2]: -1.3
- pKa [29]: 7.64
- pKa [31]: 10.9
- pKa [42]: 11.4
- pKa [43]: 7.5
- pKa [44]: 2.75
- logP [13]: 1.15
- pKa [45]: 12.3
- pKa [46]: 2.91
- pKa [47]: 0.9
- logP [24]: 0.18
